Measured values taken from ChEMBL document CHEMBL5705905, “Pharmacological targeting of kinases MST1 and MST2 augments tissue repair and regeneration” (Sci Transl Med, 2016).
Activity calls are given as the source filed them. The calls are words filed in the database; no cut-off is given here.

Tests used:
[1] = tested on: Epidermal growth factor receptor (Homo sapiens), P00533 [UNDEFINED MUTATION]; assay: Inhibition of EGFR E746-A750del mutant (unknown origin) assessed as remaining activity at 1 uM by Kinome scan method relative to control
[2] = target: Vascular endothelial growth factor receptor 1 (Homo sapiens) (UniProt P17948); assay: Inhibition of FLT1 (unknown origin) assessed as remaining activity at 1 uM by Kinome scan method relative to control
[3] = target: Hormonally up-regulated neu tumor-associated kinase (Homo sapiens) (UniProt P57058); assay: Inhibition of HUNK (unknown origin) assessed as remaining activity at 1 uM by Kinome scan method relative to control
[4] = tested on: Fibroblast growth factor receptor 3 (Homo sapiens), P22607 [G697C]; assay: Inhibition of FGFR3 G697C mutant (unknown origin) assessed as remaining activity at 1 uM by Kinome scan method relative to control
[5] = tested on: Phosphatidylinositol 4,5-bisphosphate 3-kinase catalytic subunit alpha isoform (Homo sapiens), P42336 [C420R]; assay: Inhibition of PIK3CA C420R mutant (unknown origin) assessed as remaining activity at 1 uM by Kinome scan method relative to control
[6] = target: Mitogen-activated protein kinase kinase kinase kinase 1 (Homo sapiens) (UniProt Q92918); assay: Inhibition of HPK1 (unknown origin) assessed as remaining activity at 1 uM by Kinome scan method relative to control
[7] = Toxicity in DSS-induced mouse assessed as body weight loss at 1 mg/kg, ip administrated daily for over 1 to 21 days; type: organism-based; details: in vivo, time 1-21 day
In short: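 Colitis was induced with oral DSS on days 1–7, with vehicle or 1 mg/kg i.p. daily, n = 12 per group. Body weight was recorded over days 1–21 as a percentage of day 1; means ± SD, Student's t test per time point.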

[8] = target: T1, Serine/threonine-protein kinase 4 (Homo sapiens, UniProt Q13043); assay: Inhibition of recombinant His-tagged full-length MST1 (unknown origin) expressing in Escherichia coli assessed as MOB1a phosphorylation level incubated for 30 min in the presence of 300 uM ATP by immunoblot analysis
T1 sequence (Q13043 whole entry): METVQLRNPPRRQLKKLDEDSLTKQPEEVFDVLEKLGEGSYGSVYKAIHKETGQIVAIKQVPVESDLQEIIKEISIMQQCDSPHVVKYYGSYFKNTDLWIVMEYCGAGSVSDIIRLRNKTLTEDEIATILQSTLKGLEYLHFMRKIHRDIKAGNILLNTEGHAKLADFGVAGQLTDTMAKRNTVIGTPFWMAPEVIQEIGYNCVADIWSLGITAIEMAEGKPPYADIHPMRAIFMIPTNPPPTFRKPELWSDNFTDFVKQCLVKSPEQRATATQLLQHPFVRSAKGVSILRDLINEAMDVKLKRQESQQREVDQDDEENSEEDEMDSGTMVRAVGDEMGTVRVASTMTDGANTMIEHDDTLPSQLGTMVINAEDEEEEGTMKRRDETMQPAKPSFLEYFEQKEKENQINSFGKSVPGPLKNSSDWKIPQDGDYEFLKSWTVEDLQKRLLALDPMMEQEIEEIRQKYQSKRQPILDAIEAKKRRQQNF

Mus musculus [9] = assay: Protection against APAP induced liver injury in mouse assessed as decrease in ALT level at 1 mg/kg, ip administered at 1.5 hrs in the presence of NAC; type: functional, organism-based; details: Serum
[10] = target: T2, Serine/threonine-protein kinase 3 (Homo sapiens, UniProt Q13188); assay: Inhibition of MST2 (unknown origin) in presence of ATP by enzymatic assay
T2 sequence (Q13188 whole entry): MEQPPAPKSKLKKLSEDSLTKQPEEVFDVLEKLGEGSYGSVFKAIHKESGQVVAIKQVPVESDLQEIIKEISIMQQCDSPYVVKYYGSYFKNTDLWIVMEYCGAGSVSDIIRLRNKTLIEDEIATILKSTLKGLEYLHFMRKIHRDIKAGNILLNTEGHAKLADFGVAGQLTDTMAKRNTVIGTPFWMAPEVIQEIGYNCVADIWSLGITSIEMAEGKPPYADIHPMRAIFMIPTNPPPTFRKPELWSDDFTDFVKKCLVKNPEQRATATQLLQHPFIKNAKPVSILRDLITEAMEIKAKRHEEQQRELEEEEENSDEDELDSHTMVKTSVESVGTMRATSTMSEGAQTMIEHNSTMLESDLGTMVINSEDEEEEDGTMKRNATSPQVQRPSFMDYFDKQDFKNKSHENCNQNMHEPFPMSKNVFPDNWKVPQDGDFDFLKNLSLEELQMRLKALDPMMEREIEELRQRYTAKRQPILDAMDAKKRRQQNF

Mus musculus [11] = assay: Protection against human hepatocyte transplanted FRG mouse assessed as increase in the ratio of BrdU+/FAH+ cells at 1 mg/kg, ip administrated once a daily for 28 days by H&E staining based immunohistochemical analysis; type: functional, organism-based; details: Liver, time 28.0 day
Mus musculus [12] = assay: Protection against human hepatocyte transplanted FRG mouse assessed as Fah-deficient hepatocyte survival at 1 mg/kg, ip administrated once a daily for 28 days by H&E staining based immunohistochemical analysis; type: functional, organism-based; details: Liver, time 28.0 day
[13] = target: Mitogen-activated protein kinase kinase kinase 3 (Homo sapiens) (UniProt Q99759); assay: Inhibition of MAP3K3 (unknown origin) assessed as remaining activity at 1 uM by Kinome scan method relative to control
[14] = target: Ephrin type-A receptor 8 (Homo sapiens) (UniProt P29322); assay: Inhibition of EPHA8 (unknown origin) assessed as remaining activity at 1 uM by Kinome scan method relative to control
HepG2 = assay: Induction of apoptosis in human HepG2 cells overexpressing MST2 assessed as viable cells at 3 uM by annexinV staining (Rvb =84.2 %); type: functional; details: read-out: Activity
[15] = target: Serine/threonine-protein kinase RIO1 (Homo sapiens) (UniProt Q9BRS2); assay: Inhibition of RIOK1 (unknown origin) assessed as remaining activity at 1 uM by Kinome scan method relative to control
[16] = target: Mitogen-activated protein kinase kinase kinase 9 (Homo sapiens) (UniProt P80192); assay: Inhibition of MLK1 (unknown origin) assessed as remaining activity at 1 uM by Kinome scan method relative to control
[17] = target: Serine/threonine-protein kinase Nek1 (Homo sapiens) (UniProt Q96PY6); assay: Inhibition of NEK1 (unknown origin) assessed as remaining activity at 1 uM by Kinome scan method relative to control
[18] = target: Beta-adrenergic receptor kinase 1 (Homo sapiens) (UniProt P25098); assay: Inhibition of GRK2 (unknown origin) assessed as remaining activity at 1 uM by Kinome scan method relative to control
[19] = target: Mitogen-activated protein kinase 1 (Homo sapiens) (UniProt P28482); assay: Inhibition of ERK2 (unknown origin) assessed as remaining activity at 1 uM by Kinome scan method relative to control
[20] = target: Mitogen-activated protein kinase kinase kinase 4 (Homo sapiens) (UniProt Q9Y6R4); assay: Inhibition of MAP3K4 (unknown origin) assessed as remaining activity at 1 uM by Kinome scan method relative to control

Epidermal growth factor receptor (Homo sapiens), P00533 [UNDEFINED MUTATION], sequence (P00533 whole entry, looked up, stated change not applied): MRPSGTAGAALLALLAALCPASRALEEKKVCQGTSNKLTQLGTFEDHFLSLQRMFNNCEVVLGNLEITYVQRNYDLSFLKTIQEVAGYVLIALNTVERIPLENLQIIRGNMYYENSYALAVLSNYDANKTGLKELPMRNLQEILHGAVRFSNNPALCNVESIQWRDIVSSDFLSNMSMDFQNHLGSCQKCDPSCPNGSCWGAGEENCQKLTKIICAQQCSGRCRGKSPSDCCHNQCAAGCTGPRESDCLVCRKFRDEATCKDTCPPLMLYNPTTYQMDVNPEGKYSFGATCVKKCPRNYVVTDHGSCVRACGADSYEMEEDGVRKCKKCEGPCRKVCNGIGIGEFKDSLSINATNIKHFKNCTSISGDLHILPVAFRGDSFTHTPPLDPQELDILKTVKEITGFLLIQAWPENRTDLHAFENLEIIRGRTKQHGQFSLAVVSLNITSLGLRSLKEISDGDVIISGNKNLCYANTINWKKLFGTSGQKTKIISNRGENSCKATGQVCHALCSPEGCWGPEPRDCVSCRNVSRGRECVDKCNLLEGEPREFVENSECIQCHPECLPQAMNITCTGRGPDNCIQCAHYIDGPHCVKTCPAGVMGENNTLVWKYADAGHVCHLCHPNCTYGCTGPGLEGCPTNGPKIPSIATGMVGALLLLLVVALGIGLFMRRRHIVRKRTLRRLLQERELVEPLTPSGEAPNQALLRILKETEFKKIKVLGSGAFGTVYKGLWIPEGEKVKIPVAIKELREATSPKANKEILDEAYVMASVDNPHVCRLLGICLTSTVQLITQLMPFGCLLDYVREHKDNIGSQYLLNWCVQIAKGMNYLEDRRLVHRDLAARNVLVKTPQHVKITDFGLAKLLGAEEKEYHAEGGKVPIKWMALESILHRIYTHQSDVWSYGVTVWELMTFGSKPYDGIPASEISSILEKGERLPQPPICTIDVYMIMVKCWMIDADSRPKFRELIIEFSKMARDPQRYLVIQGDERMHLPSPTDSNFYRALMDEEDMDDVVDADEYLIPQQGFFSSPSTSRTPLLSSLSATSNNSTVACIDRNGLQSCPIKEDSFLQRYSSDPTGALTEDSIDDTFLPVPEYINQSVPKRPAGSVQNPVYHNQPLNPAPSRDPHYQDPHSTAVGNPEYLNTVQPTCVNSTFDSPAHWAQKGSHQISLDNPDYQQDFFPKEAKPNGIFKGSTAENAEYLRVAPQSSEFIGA
Serine/threonine-protein kinase Nek1 (Homo sapiens), sequence (Q96PY6 whole entry): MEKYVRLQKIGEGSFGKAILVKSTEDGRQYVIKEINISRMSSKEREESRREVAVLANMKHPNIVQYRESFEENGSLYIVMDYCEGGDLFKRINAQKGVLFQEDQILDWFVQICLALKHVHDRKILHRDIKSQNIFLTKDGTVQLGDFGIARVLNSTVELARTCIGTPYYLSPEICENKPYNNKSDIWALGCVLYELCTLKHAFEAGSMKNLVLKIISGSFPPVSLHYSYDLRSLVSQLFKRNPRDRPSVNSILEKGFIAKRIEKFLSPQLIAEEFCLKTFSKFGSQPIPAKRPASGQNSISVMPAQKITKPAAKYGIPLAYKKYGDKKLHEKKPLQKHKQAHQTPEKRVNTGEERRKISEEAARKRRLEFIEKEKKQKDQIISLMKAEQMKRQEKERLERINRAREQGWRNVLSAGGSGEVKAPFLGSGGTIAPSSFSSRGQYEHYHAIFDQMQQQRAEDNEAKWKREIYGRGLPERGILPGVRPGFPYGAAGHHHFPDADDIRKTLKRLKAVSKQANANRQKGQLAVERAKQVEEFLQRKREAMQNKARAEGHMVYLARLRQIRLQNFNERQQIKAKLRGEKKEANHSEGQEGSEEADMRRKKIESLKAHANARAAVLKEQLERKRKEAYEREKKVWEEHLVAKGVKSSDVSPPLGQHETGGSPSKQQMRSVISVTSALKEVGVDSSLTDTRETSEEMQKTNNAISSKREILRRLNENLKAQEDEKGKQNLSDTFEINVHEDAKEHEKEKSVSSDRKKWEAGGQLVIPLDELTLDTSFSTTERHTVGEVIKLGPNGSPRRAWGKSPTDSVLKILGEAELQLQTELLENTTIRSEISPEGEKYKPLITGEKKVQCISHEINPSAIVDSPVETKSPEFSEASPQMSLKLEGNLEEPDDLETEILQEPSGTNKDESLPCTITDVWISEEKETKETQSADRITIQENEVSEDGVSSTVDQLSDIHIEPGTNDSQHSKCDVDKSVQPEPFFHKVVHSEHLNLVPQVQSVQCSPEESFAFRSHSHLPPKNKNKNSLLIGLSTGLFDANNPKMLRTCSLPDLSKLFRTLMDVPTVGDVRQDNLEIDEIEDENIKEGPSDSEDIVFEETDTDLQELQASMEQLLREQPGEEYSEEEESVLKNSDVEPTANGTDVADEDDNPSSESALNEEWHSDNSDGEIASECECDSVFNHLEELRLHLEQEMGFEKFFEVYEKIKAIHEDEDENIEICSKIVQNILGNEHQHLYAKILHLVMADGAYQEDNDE
Vascular endothelial growth factor receptor 1 (Homo sapiens), sequence (P17948 whole entry): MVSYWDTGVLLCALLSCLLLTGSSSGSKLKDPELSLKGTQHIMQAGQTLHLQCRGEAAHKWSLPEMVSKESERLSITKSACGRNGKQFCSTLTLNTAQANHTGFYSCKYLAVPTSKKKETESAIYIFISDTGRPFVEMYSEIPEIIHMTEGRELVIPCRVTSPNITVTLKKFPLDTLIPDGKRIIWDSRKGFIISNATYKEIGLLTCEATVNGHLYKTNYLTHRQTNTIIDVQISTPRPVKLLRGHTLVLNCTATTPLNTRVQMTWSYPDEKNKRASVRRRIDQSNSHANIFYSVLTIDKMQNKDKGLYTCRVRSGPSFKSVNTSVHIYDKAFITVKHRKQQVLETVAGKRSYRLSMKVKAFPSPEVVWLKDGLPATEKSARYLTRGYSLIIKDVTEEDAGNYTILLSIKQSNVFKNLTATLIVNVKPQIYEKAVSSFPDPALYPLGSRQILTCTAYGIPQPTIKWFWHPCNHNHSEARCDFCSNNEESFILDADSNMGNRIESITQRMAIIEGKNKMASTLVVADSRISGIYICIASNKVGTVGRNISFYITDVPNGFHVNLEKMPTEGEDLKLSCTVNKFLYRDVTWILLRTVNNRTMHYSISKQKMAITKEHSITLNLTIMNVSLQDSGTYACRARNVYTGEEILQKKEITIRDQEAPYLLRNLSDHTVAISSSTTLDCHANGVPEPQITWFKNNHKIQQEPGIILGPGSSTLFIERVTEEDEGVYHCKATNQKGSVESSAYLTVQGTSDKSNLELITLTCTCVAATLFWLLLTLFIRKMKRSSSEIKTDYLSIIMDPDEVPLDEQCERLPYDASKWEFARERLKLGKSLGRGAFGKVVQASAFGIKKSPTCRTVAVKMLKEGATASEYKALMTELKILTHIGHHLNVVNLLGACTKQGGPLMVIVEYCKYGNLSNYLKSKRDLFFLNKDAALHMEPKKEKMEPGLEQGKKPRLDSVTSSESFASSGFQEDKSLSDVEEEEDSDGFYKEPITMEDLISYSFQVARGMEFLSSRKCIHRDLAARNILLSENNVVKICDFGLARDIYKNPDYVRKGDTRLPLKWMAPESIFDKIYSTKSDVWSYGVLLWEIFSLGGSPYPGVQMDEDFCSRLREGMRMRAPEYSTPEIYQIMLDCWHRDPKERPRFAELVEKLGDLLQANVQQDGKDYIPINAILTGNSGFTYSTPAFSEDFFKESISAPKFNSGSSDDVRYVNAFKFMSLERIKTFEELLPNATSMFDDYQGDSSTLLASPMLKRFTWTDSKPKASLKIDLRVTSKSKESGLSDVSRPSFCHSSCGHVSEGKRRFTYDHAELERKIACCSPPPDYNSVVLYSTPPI
Mitogen-activated protein kinase kinase kinase 9 (Homo sapiens), sequence (P80192 whole entry, looked up): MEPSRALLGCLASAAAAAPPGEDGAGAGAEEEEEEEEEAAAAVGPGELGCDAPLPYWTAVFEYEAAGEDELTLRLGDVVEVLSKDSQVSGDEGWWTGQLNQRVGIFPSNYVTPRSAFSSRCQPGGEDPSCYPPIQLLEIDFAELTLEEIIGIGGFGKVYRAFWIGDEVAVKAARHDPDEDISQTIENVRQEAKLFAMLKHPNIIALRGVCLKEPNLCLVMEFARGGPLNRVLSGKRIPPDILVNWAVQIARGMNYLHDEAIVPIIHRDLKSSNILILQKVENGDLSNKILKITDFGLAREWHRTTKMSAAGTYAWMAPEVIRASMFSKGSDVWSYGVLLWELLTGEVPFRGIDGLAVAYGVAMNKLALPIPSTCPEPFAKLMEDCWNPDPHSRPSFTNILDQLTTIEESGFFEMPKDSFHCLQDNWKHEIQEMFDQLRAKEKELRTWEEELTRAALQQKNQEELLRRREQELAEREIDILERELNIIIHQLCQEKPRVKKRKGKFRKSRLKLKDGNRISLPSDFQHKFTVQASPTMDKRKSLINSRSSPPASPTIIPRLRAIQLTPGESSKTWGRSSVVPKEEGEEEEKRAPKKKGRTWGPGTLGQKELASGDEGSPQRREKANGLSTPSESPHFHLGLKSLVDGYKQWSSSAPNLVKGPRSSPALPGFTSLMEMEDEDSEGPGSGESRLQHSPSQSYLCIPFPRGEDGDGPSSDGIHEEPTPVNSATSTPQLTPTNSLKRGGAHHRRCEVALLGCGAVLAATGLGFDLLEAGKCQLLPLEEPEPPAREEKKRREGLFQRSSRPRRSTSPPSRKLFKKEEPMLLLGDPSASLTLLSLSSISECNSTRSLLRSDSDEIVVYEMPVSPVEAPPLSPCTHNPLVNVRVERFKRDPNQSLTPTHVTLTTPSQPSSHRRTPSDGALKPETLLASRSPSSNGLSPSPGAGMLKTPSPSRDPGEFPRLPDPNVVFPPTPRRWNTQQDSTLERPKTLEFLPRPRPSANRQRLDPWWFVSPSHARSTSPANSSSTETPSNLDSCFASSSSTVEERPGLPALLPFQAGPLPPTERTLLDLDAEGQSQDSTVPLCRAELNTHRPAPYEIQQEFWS

`CN1C(=O)c2sccc2N(C)c2nc(Nc3ccc(S(N)(=O)=O)cc3)ncc21` gave an Activity [1] of 82%, an Activity [2] of 84% and an Activity [3] of 84%. The Activity [4] was 95%, the Activity [5] was 96% and the Activity [6] was 79%. The Activity [7] was “Toxic”, the IC50 [8] was 4040 nM and the Activity (Mus musculus [9]) was “Active”. The IC50 [10] was 18.2 nM, the Activity (Mus musculus [11]) was “Active” and the Activity (Mus musculus [12]) was “inactive”. For the same molecule, the Activity [13] was 2%, the Activity [14] was 100% and the viability at 3 µM (HepG2) was 93.1%. The Activity [15] was 86%, the Activity [16] was 100% and the Activity [17] was 95%. For the same molecule, the Activity [18] was 100%, the Activity [19] was 100% and the Activity [20] was 91%.
